“And” between values parts separate entries of the source, which are not always exact repeats. Equal values may be shown once.
Legend:
bromodomain of CBP = bromodomain of CBP (Homo sapiens, UniProt Q92793); assay: Binding affinity
[1] = biological target: T1, bromodomain of EP300 (p300) (Homo sapiens, UniProt Q09472); assay: Binding affinity
T1 sequence (Q09472 1049-1156 limits assumed): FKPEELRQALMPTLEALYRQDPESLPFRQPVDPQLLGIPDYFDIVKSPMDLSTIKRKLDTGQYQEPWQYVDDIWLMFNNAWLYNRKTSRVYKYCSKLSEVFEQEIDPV

BET family members = assay: Blocking interactions mediated by the four BET family members; type: biochemical
[2] = Plasma exposure in Ba/F3 splenomegaly mouse model; type: in vivo; conditions: 2 mg/kg
[3] = Plasma drug levels in MV4-11 tumor xenograft SCID mice; type: in vivo; conditions: mouse
Half-life in rodents = conditions: in vivo
Half-life in dogs = conditions: dog, in vivo
[4] = Plasma levels in wild type B6 mice; type: in vivo; conditions: B6, mouse, oral, 20 mg/kg
[5] = system: Eμ-TCL1 CD5/CD19 positive CLL-like leukemia; assay: Eμ-TCL1 transgenic mice with de novo leukemia, tumor burden; type: in vivo, mouse
primary CLL cells = assay: Proliferation of CpG stimulated primary CLL cells; type: cell-based, human; conditions: for proliferation of CpG stimulated primary CLL cells: increasing doses, 72h continuously or 4h followed by washout
Summary of the method: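 Primary CLL cells came from patients meeting 2008 IWCLL criteria. They were either stimulated with CpG oligonucleotides (TLR9 agonist) or left unstimulated (basal). Cells were given increasing concentrations of test compound, either continuously for 72 h or for 4 h followed by washout. Proliferation was measured by MTS assay. Data are shown per individual patient, with averages.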

MEC-1 = assay: Proliferation of MEC-1 cells; type: cell-based, human; conditions: for proliferation: MEC-1, increasing doses, 72h
OCI-LY1 = assay: Proliferation of OCI-LY1 cells; type: cell-based, human; conditions: for proliferation: OCI-LY1, increasing doses, 72h
healthy T-cells = assay: Proliferation of healthy T-cells stimulated with CD3/CD28 agonist antibodies; type: cell-based, human; conditions: washout conditions
[6] = system: primary CLL cells co-cultured on stromal cells (9–15c and Hs27); assay: CLL cell viability in stromal co-culture; type: cell-based, human; conditions: 1, 2 or 5μM, 72 h
[7] = system: stromal cells (9–15c and Hs27); assay: Stromal cell viability; type: cell-based
[8] = system: Ba/F3 (murine interleukin-3 dependent pro-B cell line) splenomegaly
[9] = system: Eμ-Myc/TCL1 leukemia/lymphoma

Chain of bromodomain of CBP (Q92793 1085-1192 limits assumed): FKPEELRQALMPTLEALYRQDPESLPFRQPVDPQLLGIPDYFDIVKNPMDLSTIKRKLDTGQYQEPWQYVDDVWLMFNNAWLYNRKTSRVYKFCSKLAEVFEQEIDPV

SMILES: Cc1noc(C)c1-c1cnc2c(-c3ccc(C(=O)O)cc3)cn([C@@H](C)c3ccccn3)c2c1 [PLX51107]
- Kd (bromodomain of CBP): ~100 nM
- Kd [1]: ~100 nM
- potency in blocking interactions mediated by the four BET family members (BET family members): low nanomolar potency
- AUC(0-t) [2]: 17700 ng·h/mL and 40 µM·h
- AUC(0-t) [3]: 90100 ng·h/mL and 205 µM·h
- half-life [3]: 168 min
- half-life (Half-life in rodents): < 180 min
- half-life (Half-life in dogs): < 180 min
- AUC(0-t) [4]: 96700 ng·h/mL and 220 µM·h
- leukemic disease burden in peripheral blood and spleen vs vehicle ([5]; 20 mg/kg daily, oral gavage, eight days): significantly reduced leukemic disease burden
- reduction of tumor burden compared with OTX015 (50 mg/kg, qd) ([5]; PLX51107 20 mg/kg, qd, thirty day study): more effective than OTX015
- inhibition of proliferation or toxicity (primary CLL cells; CLL cells under basal condition): not observed
- proliferation of CpG stimulated primary CLL cells (primary CLL cells): Dose-dependent decrease of proliferation
- IC50 compared to iBET762, JQ1, or OTX015 (MEC-1; MEC-1): lower IC50
- proliferation (MEC-1): Dose dependent decrease of proliferation
- IC50 compared to iBET762, JQ1, or OTX015 (OCI-LY1; OCI-LY1): lower IC50
- proliferation (OCI-LY1): Dose dependent decrease of proliferation
- anti-proliferative effect (healthy T-cells): no anti-proliferative effect
- cytotoxicity on CLL cells [6]: induces significant cytotoxicity
- effect on stromal cell viability [7]: no effect on stromal cell viability
- inhibition of splenomegaly ([8]; 2 mg/kg PLX51107 dose): Approximately 75%
- tolerability ([8]; mouse, in vivo): well tolerated
- survival ([9]; 20 mg/kg, qd, oral gavage, 70 days treatment): significantly prolonged survival
- tolerability ([9]; mouse, in vivo): well tolerated

SMILES: Cc1sc2c(c1C)C(c1ccc(Cl)cc1)=N[C@@H](CC(=O)OC(C)(C)C)c1nnc(C)n1-2 [JQ1, reference compound]
- proliferation of CpG stimulated primary CLL cells (primary CLL cells): Dose-dependent decrease of proliferation
- proliferation (MEC-1): Dose dependent decrease of proliferation
- proliferation (OCI-LY1): Dose dependent decrease of proliferation

SMILES: Cc1sc2c(c1C)C(c1ccc(Cl)cc1)=N[C@@H](CC(=O)Nc1ccc(O)cc1)c1nnc(C)n1-2 [OTX015, reference compound]
- proliferation of CpG stimulated primary CLL cells (primary CLL cells): Dose-dependent decrease of proliferation
- proliferation (MEC-1): Dose dependent decrease of proliferation
- proliferation (OCI-LY1): Dose dependent decrease of proliferation
- efficacy on splenomegaly relative to 2 mg/kg PLX51107 ([8]; 25 mg/kg OTX015): same level of efficacy

SMILES: CCNC(=O)C[C@@H]1N=C(c2ccc(Cl)cc2)c2cc(OC)ccc2-n2c(C)nnc21 [iBET762]
- proliferation of CpG stimulated primary CLL cells (primary CLL cells): Dose-dependent decrease of proliferation
